≈ marks a conversion by molar mass, not a printed value. Calls of active or inactive are those of the source. No cut-off for these calls is given here.
What was measured:
[1] = test system: MCF7; experiment: Induction of necrosis in human MCF7 cells at 20 uM after 48 hrs by Hoechst 33258/propidium iodide staining based phase contrast microscopic analysis; type: functional
Outline: (§1)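 Cells in 48-well plates treated with 0.5, 10, 20 or 40 µM for 24 and 48 h. Values are read at 48 h, 20 µM for test agents and 0.5 µM for controls. Staining is Hoechst 33258/propidium iodide double staining with fluorescence microscopy. Blue nuclei are viable or early-to-mid apoptotic, and pink nuclei are late apoptotic or necrotic. Apoptosis and necrosis are scored from chromatin condensation as % of cells. Cells are grown at 37 °C in 5% CO2 in RPMI, DMEM or McCoy's 5A with 10–15% heat-inactivated FCS.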

[2] = test system: Bacillus thuringiensis; experiment: Antimicrobial activity against Bacillus thuringiensis for 24 hrs by microdillution method; type: functional
Outline: (§2)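 Broth microdilution. Compound is dissolved in DMSO (2 mg/mL) and diluted in Mueller Hinton broth as two-fold serial dilutions from 256 to 0.125 µg/mL. Bacteria are pre-grown in nutrient broth at 30 °C, and the final inoculum is about 10^6 cfu/mL. Tests are incubated 37 °C for 24 h. MIC is the lowest concentration giving complete inhibition. Streptomycin is the positive control.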

[3] = test system: Candida albicans; experiment: Antimicrobial activity against Candida albicans ATCC 10231 assessed as zone of inhibition at 30 uL for 24 hrs at 30 degC by disk diffusion test; type: functional, organism-based
Outline: (§3)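 Agar well diffusion on Mueller Hinton agar seeded with 0.1 mL broth culture (18–24 h), adjusted to 0.5 McFarland (about 1×10^8 bacteria or 1×10^6 yeast cells/mL). A 6 mm well is filled with 30 µL of compound from a fresh 1000 µg/mL DMSO stock. Plates are held at 30 °C for 24 h and inhibition zone diameter is read in mm.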

[4] = test system: HT-29; experiment: Induction of apoptosis in human HT-29 cells at 20 uM after 48 hrs by Hoechst 33258/propidium iodide staining based phase contrast microscopic analysis; type: functional; outline: as §1
[5] = test system: MCF7; experiment: Antiproliferative activity against human MCF7 cells after 24 and 72 hrs by MTT assay; type: functional, cell-based
Outline: (§4)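 ATCC human cell lines are kept in RPMI, DMEM or McCoy's 5A with 10–15% heat-inactivated FCS at 37 °C and 5% CO2. They are seeded at 1×10^4–1×10^5 cells/mL in 48-well plates and exposed to 0.5, 10, 20 or 40 µM. Viability is read by MTT (590 nm) at 24 and 72 h. Growth is expressed relative to untreated cells and IC50 is fitted, in triplicate.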

[6] = test system: Pseudomonas aeruginosa; experiment: Antimicrobial activity against Pseudomonas aeruginosa ATCC 35032 assessed as zone of inhibition at 30 uL for 24 hrs at 37 degC by disk diffusion test; type: functional, organism-based
Outline: (§5)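 Compound (30 µL of a fresh 1000 µg/mL DMSO stock) goes into a 6 mm well cut in Mueller Hinton agar inoculated with 0.1 mL broth culture adjusted to 0.5 McFarland (about 1×10^8 cells/mL). Plates are incubated 24 h at 37 °C, then zone of inhibition diameter is measured in mm.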

[7] = test system: Caco-2; experiment: Induction of necrosis in human Caco2 cells at 20 uM after 48 hrs by Hoechst 33258/propidium iodide staining based phase contrast microscopic analysis; type: functional; outline: as §1
[8] = test system: Escherichia coli; experiment: Antimicrobial activity against Escherichia coli ATCC 25922 assessed as zone of inhibition at 30 uL for 24 hrs at 37 degC by disk diffusion test; type: functional, organism-based; outline: as §5
[9] = test system: Caco-2; experiment: Antiproliferative activity against human Caco2 cells after 24 and 72 hrs by MTT assay; type: functional, cell-based; outline: as §4
[10] = test system: Enterococcus faecalis; experiment: Antimicrobial activity against Enterococcus faecalis ATCC 29212 assessed as zone of inhibition at 30 uL for 24 hrs at 37 degC by disk diffusion test; type: functional, organism-based; outline: as §5
[11] = test system: HL-60; experiment: Induction of necrosis in human HL60 cells at 20 uM after 48 hrs by Hoechst 33258/propidium iodide staining based phase contrast microscopic analysis; type: functional; outline: as §1
[12] = test system: Klebsiella pneumoniae; experiment: Antimicrobial activity against Klebsiella pneumoniae ATCC 13882 assessed as zone of inhibition at 30 uL for 24 hrs at 37 degC by disk diffusion test; type: functional, organism-based; outline: as §5
[13] = Antiproliferative activity against human Saos2 cells after 24 and 72 hrs by MTT assay; type: functional, cell-based; details: SAOS-2; outline: as §4
[14] = test system: Bacillus subtilis; experiment: Antimicrobial activity against Bacillus subtilis ATCC 6633 assessed as zone of inhibition at 30 uL for 24 hrs at 30 degC by disk diffusion test; type: functional; outline: as §3
[15] = test system: Bacillus subtilis; experiment: Antimicrobial activity against Bacillus subtilis ATCC 6633 for 24 hrs by microdillution method; type: functional; outline: as §2
[16] = test system: HeLa; experiment: Antiproliferative activity against human HeLa cells after 24 and 72 hrs by MTT assay; type: functional, cell-based; outline: as §4
[17] = test system: HL-60; experiment: Induction of apoptosis in human HL60 cells at 20 uM after 48 hrs by Hoechst 33258/propidium iodide staining based phase contrast microscopic analysis; type: functional; outline: as §1
[18] = test system: Proteus vulgaris; experiment: Antimicrobial activity against Proteus vulgaris ATCC 33420 assessed as zone of inhibition at 30 uL for 24 hrs at 37 degC by disk diffusion test; type: functional, organism-based; outline: as §5
[19] = test system: Nakaseomyces glabratus; experiment: Antimicrobial activity against Candida glabrata assessed as zone of inhibition at 30 uL for 24 hrs at 30 degC by disk diffusion test; type: functional, organism-based; outline: as §3
[20] = test system: HT-29; experiment: Antiproliferative activity against human HT-29 cells after 24 and 72 hrs by MTT assay; type: functional, cell-based; outline: as §4
[21] = test system: MCF7; experiment: Induction of apoptosis in human MCF7 cells at 20 uM after 48 hrs by Hoechst 33258/propidium iodide staining based phase contrast microscopic analysis; type: functional; outline: as §1
[22] = test system: SAOS-2; experiment: Induction of necrosis in human Saos2 cells at 20 uM after 48 hrs by Hoechst 33258/propidium iodide staining based […] microscopic analysis; type: functional; outline: as §1
[23] = test system: Staphylococcus epidermidis; experiment: Antimicrobial activity against Staphylococcus epidermidis ATCC 12228 assessed as zone of inhibition at 30 uL for 24 hrs at 37 degC by disk diffusion test; type: functional, organism-based; outline: as §5
[24] = test system: Staphylococcus aureus; experiment: Antimicrobial activity against Staphylococcus aureus ATCC 25923 assessed as zone of inhibition at 30 uL for 24 hrs at 37 degC by disk diffusion test; type: functional, organism-based; outline: as §5
[25] = test system: Bacillus cereus; experiment: Antimicrobial activity against Bacillus cereus ATCC 11778 assessed as zone of inhibition at 30 uL for 24 hrs at 30 degC by disk diffusion test; type: functional; outline: as §3
[26] = test system: Bacillus thuringiensis; experiment: Antimicrobial activity against Bacillus thuringiensis assessed as zone of inhibition at 30 uL for 24 hrs at 30 degC by disk diffusion test; type: functional; outline: as §3
[27] = test system: Bacillus cereus; experiment: Antimicrobial activity against Bacillus cereus ATCC 11778 for 24 hrs by microdillution method; type: functional; outline: as §2
[28] = test system: SAOS-2; experiment: Induction of apoptosis in human Saos2 cells at 20 uM after 48 hrs by Hoechst 33258/propidium iodide staining based phase contrast microscopic analysis; type: functional; outline: as §1
[29] = test system: HL-60; experiment: Antiproliferative activity against human HL60 cells after 24 and 72 hrs by MTT assay; type: functional, cell-based; outline: as §4
[30] = test system: HeLa; experiment: Induction of necrosis in human HeLa cells at 20 uM after 48 hrs by Hoechst 33258/propidium iodide staining based phase contrast microscopic analysis; type: functional; outline: as §1
[31] = test system: Micrococcus luteus; experiment: Antimicrobial activity against Micrococcus luteus ATCC 9341 assessed as zone of inhibition at 30 uL for 24 hrs at 30 degC by disk diffusion test; type: functional, organism-based; outline: as §3
[32] = test system: Salmonella typhimurium; experiment: Antimicrobial activity against Salmonella typhimurium ATCC 14028 assessed as zone of inhibition at 30 uL for 24 hrs at 37 degC by disk diffusion test; type: functional, organism-based; details: Salmonella enterica subsp. enterica serovar Typhimurium; outline: as §5
[33] = test system: Saccharomyces cerevisiae; experiment: Antimicrobial activity against Saccharomyces cerevisiae ATCC 9763 assessed as zone of inhibition at 30 uL for 24 hrs at 30 degC by disk diffusion test; type: functional, organism-based; outline: as §3
[34] = test system: HeLa; experiment: Induction of apoptosis in human HeLa cells at 20 uM after 48 hrs by Hoechst 33258/propidium iodide staining based phase contrast microscopic analysis; type: functional; outline: as §1
[35] = test system: Caco-2; experiment: Induction of apoptosis in human Caco2 cells at 20 uM after 48 hrs by Hoechst 33258/propidium iodide staining based phase contrast microscopic analysis; type: functional; outline: as §1
[36] = test system: Cyberlindnera jadinii; experiment: Antimicrobial activity against Candida utilis ATCC 9950 assessed as zone of inhibition at 30 uL for 24 hrs at 30 degC by disk diffusion test; type: functional, organism-based; outline: as §3
[37] = test system: Candida tropicalis; experiment: Antimicrobial activity against Candida tropicalis assessed as zone of inhibition at 30 uL for 24 hrs at 30 degC by disk diffusion test; type: functional, organism-based; outline: as §3
[38] = test system: HT-29; experiment: Induction of necrosis in human HT-29 cells at 20 uM after 48 hrs by Hoechst 33258/propidium iodide staining based phase contrast microscopic analysis; type: functional; outline: as §1

Structure (SMILES)	Activity [1] [%]	MIC [2]	diameter of the inhibition zone (DIZ) [3]	Activity [4] [%]	IC50 [5] [µM]	diameter of the inhibition zone (DIZ) [6]	Activity [7] [%]	diameter of the inhibition zone (DIZ) [8]	IC50 [9] [µM]	diameter of the inhibition zone (DIZ) [10]	Activity [11] [%]	diameter of the inhibition zone (DIZ) [12]	IC50 [13] [µM]	diameter of the inhibition zone (DIZ) [14]	IC50 [16] [µM]	Activity [17] [%]	diameter of the inhibition zone (DIZ) [18]	diameter of the inhibition zone (DIZ) [19]	IC50 [20] [µM]	Activity [21] [%]	other results
CC1(C)CC[C@]2(C(=O)O)CC[C@]3(C)C(=CC[C@@H]4[C@@]5(C)CC[C@H](O)[C@@](C)(C=O)[C@@H]5CC[C@]43C)[C@@H]2C1	4	32 µg/mL (≈ 68 µM)	inactive	21	9.02	inactive	0	inactive	16.7	inactive	4	inactive	7.85	13 mm	22.5	33	inactive	inactive	11.9	30	MIC ([15]; ATCC 6633, 24 h): 32 µg/mL (≈ 68 µM); Activity [22]: 2%; diameter of the inhibition zone (DIZ) [23]: inactive; diameter of the inhibition zone (DIZ) [24]: inactive; diameter of the inhibition zone (DIZ) [25]: 13 mm; diameter of the inhibition zone (DIZ) [26]: 13 mm; MIC ([27]; ATCC 11778, 24 h): 32 µg/mL (≈ 68 µM); Activity [28]: 36%; IC50 [29]: 10.4 µM; Activity [30]: 0%; diameter of the inhibition zone (DIZ) [31]: inactive; diameter of the inhibition zone (DIZ) [32]: inactive; diameter of the inhibition zone (DIZ) [33]: inactive; Activity [34]: 29%; Activity [35]: 20%; diameter of the inhibition zone (DIZ) [36]: inactive; diameter of the inhibition zone (DIZ) [37]: inactive; Activity [38]: 2%
CC1(C)CC[C@]2(C(=O)OCc3ccccc3)CC[C@]3(C)C(=CC[C@@H]4[C@@]5(C)CC[C@H](O)[C@@](C)(/C=N/O)[C@@H]5CC[C@]43C)[C@@H]2C1	54	inactive	inactive	12	6.67	inactive	32	inactive	16.1	inactive	41	inactive	10.3	inactive	28.9	8	inactive	inactive	8.01	12	MIC [15]: inactive; Activity [22]: 23%; diameter of the inhibition zone (DIZ) [23]: inactive; diameter of the inhibition zone (DIZ) [24]: inactive; diameter of the inhibition zone (DIZ) [25]: inactive; diameter of the inhibition zone (DIZ) [26]: inactive; MIC [27]: inactive; Activity [28]: 9%; IC50 [29]: 10.6 µM; Activity [30]: 32%; diameter of the inhibition zone (DIZ) [31]: inactive; diameter of the inhibition zone (DIZ) [32]: inactive; diameter of the inhibition zone (DIZ) [33]: inactive; Activity [34]: 11%; Activity [35]: 11%; diameter of the inhibition zone (DIZ) [36]: inactive; diameter of the inhibition zone (DIZ) [37]: inactive; Activity [38]: 29%
CC(=O)O[C@H]1CC[C@]2(C)[C@H]3CC=C4[C@@H]5CC(C)(C)CC[C@]5(C(=O)O)CC[C@@]4(C)[C@]3(C)CC[C@H]2[C@]1(C)/C=N\O	55	64 µg/mL (≈ 121 µM)	inactive	0.6	10.8	inactive	17	inactive	28.2	inactive	52	inactive	8.95	13 mm	116	6	inactive	inactive	6.71	5	MIC ([15]; ATCC 6633, 24 h): 32 µg/mL (≈ 60.6 µM); Activity [22]: 46%; diameter of the inhibition zone (DIZ) [23]: inactive; diameter of the inhibition zone (DIZ) [24]: inactive; diameter of the inhibition zone (DIZ) [25]: 12 mm; diameter of the inhibition zone (DIZ) [26]: 12 mm; MIC ([27]; ATCC 11778, 24 h): 64 µg/mL (≈ 121 µM); Activity [28]: 1%; IC50 [29]: 5.98 µM; Activity [30]: 64%; diameter of the inhibition zone (DIZ) [31]: inactive; diameter of the inhibition zone (DIZ) [32]: inactive; diameter of the inhibition zone (DIZ) [33]: inactive; Activity [34]: 0%; Activity [35]: 0%; diameter of the inhibition zone (DIZ) [36]: inactive; diameter of the inhibition zone (DIZ) [37]: inactive; Activity [38]: 28%
